Measurements: PMC7909006 (Clinical cancer research : an official journal of the …, 2020)

What was measured:
[1] = test system: circulating monocytes and regulatory T cells and TAMs; details: cited from earlier work
[2] = non-human primate model, nontumor setting; cited from earlier work
[3] = test system: serum cytokines (IL-10, IL-12p70, IL-6, MCP-1, M-CSF); assay: Pharmacodynamics: serum cytokine analysis, fold change from Day 1; format: in vivo, human
[4] = recurrent glioblastoma patients, plasma taken at time of surgery; cited from earlier work
PBMC = assay: Flow cytometric analysis of PBMC and lymphocyte subset analysis; format: in vivo, human
[5] = Plasma pharmacokinetics, noncompartmental analysis; format: in vivo, human
Outline: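 Oral dosing once daily, BSA-based at 400, 600 or 800 mg/m2, rolling-six escalation. Peripheral blood sampled on C1 day 1 before dosing and at 0.5–24 h after, on day 15 before dosing and at 1–6 h after, and before dosing on day 16. Plasma assayed by validated LC-MS/MS (LLOQ 10 nmol/L). Cmax, Tmax, AUC and CL/F derived by noncompartmental analysis.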

[6] = test system: peripheral blood immune cells; assay: Pharmacodynamics: fold change in peripheral blood; format: in vivo, human
Outline: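 Complete blood counts, including absolute monocyte count, were taken as safety labs before treatment, mid-C1, before C2–C9, then every other cycle and at end of therapy. Patients took the oral agent once daily on a continuous 28-day cycle, dosed by BSA at 400, 600 or 800 mg/m2.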

[7] = test system: recurrent or refractory acute leukemias or solid tumors including NF1 PN; assay: Tumor response; format: in vivo, human
Outline: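 Tumors assessed at baseline (within 14 days before start), then after every even 28-day cycle with the same imaging modality. Criteria were RECIST v1.1 for solid tumors, WHO for brain tumors, and volumetric MRI for NF1 plexiform neurofibromas (baseline, every 4th cycle in year 1, then every 6 cycles). Leukemia was followed by blood and marrow each cycle. Treatment lasted up to two years.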

[8] = adult patients; cited from earlier work
[9] = adults; cited from earlier work
Population PK modeling = assay: Population PK modeling; parameters: species or system human; details: for RP2D based on body weight (population PK): exposure matched to adults receiving 800 mg daily
Outline: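 Nonlinear mixed-effects model: two compartments, sequential zero- and first-order absorption with lag time, linear elimination, and body weight as an allometric covariate on disposition parameters. Final-model estimates were used to simulate doses for ages 6–18 years that match steady-state exposure in adult TGCT patients given 800 mg daily.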

[10] = Phase I safety and tolerability: adverse events; format: in vivo
[11] = patient 2, Osteosarcoma, dose level 1
[12] = patient 3, Ewing Sarcoma, dose level 1
[13] = patient 4, NF1 plexiform neurofibroma, dose level 1
[14] = patient 5, NF1 plexiform neurofibroma, dose level 2
[15] = patient 6, NF1 plexiform neurofibroma, dose level 2
[16] = patient 7, Central Nervous System PNET, dose level 2
[17] = patient 8, Primary brain tumor, dose level 2
[18] = patient 9, NF1 malignant peripheral nerve sheath tumor, dose level 3
[19] = patient 10, Osteosarcoma, dose level 3
[20] = patient 11, Osteosarcoma, dose level 3
[21] = patient 12, Embryonal rhabdomyosarcoma, dose level 3
[22] = patient 13, Acute myeloid leukemia, dose level 3
[23] = patient 14, Spindle cell carcinoma, dose level 3
[24] = patient 15, Aneurysmal fibrous histiocytoma, dose level 3
[25] = patient 16, Glioblastoma, dose level 3

## FC(F)(F)c1ccc(CNc2ccc(Cc3c[nH]c4ncc(Cl)cc34)cn2)cn1 [Pexidartinib]
[1]
  Effect on immune cells in a preclinical model: decreases in circulating monocytes and regulatory T cells and TAMs
[2]
  Drug levels in the cerebral spinal fluid: low but detectable levels
[3]; 14–15 Days from C1, N=12
  IL-6 serum, Med. Fold Change (95% CI) from Day 1: 0.91 (0.78, 1.34)
  IL-10 serum, Med. Fold Change (95% CI) from Day 1: 1.25 (1.11, 1.44)
  IL-12p70 serum, Med. Fold Change (95% CI) from Day 1: 0.92 (0.80, 1.25)
  M-CSF serum, Med. Fold Change (95% CI) from Day 1: 3.70 (2.31, 5.24)
  MCP-1 serum, Med. Fold Change (95% CI) from Day 1: 1.28 (1.01, 1.56)
[3]; 27–29 Days from C1, N=8
  IL-6 serum, Med. Fold Change (95% CI) from Day 1: 0.98 (0.64, 2.39)
  IL-10 serum, Med. Fold Change (95% CI) from Day 1: 1.22 (0.81, 1.30)
  IL-12p70 serum, Med. Fold Change (95% CI) from Day 1: 0.86 (0.66, 1.05)
  M-CSF serum, Med. Fold Change (95% CI) from Day 1: 4.52 (2.40, 13.3)
  MCP-1 serum, Med. Fold Change (95% CI) from Day 1: 1.27 (1.11, 1.54)
[3]; 400, 600, 800 mg/m^2 DLs
  Target inhibition (CSF1 levels elevated, AMC levels decreased): seen at all DLs
[4]
  Median ratio of tumor/plasma concentrations: 70%
PBMC; C1
  Change in CD14dimCD16+ nonclassical, pro-inflammatory monocytes: No significant changes
PBMC; C1 days 6–8, flow cytometry
  CD11b+ cells in PBMC, median fold change (95% CI): 0.47 (0.21, 1.31)
PBMC; during C1
  Change in peripheral blood lymphocyte subset analysis: no notable changes
[5]; DL1 to DL3
  AUC0–24 dependence on dose: rose with increasing dose
  Cmax dependence on dose: rose with increasing dose
[5]; day 15 vs day 1, DL3 (n=3)
  Accumulation ratio, median: 1.22
[5]; first day of dosing
  Clearance from concentration x time curves: slow clearance
[5]; over three DLs
  PK dose linearity: linear
[6]; 6–8 Days from C1, N=9
  Absolute Immature Granulocyte, Med. Fold Change (95% CI) from Day 1: 0.50 (0.10, 1.00)
  Immature granulocytes, Med. Fold Change (95% CI) from Day 1: 0.50 (0.08, 0.67)
[6]; 6–8 Days from C1, N=10
  Absolute Eosinophil Count, Med. Fold Change (95% CI) from Day 1: 0.76 (0.50, 1.07)
  Eosinophils %, Med. Fold Change (95% CI) from Day 1: 0.78 (0.55, 1.04)
[6]; 6–8 Days from C1, N=12
  Absolute Basophil Count, Med. Fold Change (95% CI) from Day 1: 0.92 (0.50, 1.00)
  Basophils %, Med. Fold Change (95% CI) from Day 1: 0.95 (0.50, 1.13)
[6]; 6–8 Days from C1, N=13
  Absolute Lymphocyte Count, Med. Fold Change (95% CI) from Day 1: 0.97 (0.68, 1.20)
  Absolute Monocyte Count, Med. Fold Change (95% CI) from Day 1: 0.58 (0.35, 0.81)
  Absolute Neutrophil Count, Med. Fold Change (95% CI) from Day 1: 0.90 (0.77, 1.26)
  Hemoglobin (Hgb), Med. Fold Change (95% CI) from Day 1: 1.03 (0.97, 1.08)
  Lymphocytes %, Med. Fold Change (95% CI) from Day 1: 0.96 (0.81, 1.29)
  Monocytes %, Med. Fold Change (95% CI) from Day 1: 0.60 (0.40, 0.87)
  Neutrophils % + bands, Med. Fold Change (95% CI) from Day 1: 1.08 (0.96, 1.13)
  Platelet Count, Med. Fold Change (95% CI) from Day 1: 1.10 (0.84, 1.17)
  White blood cell (WBC), Med. Fold Change (95% CI) from Day 1: 0.89 (0.78, 1.07)
[6]; 14–16 Days from C1, N=9
  Absolute Immature Granulocyte, Med. Fold Change (95% CI) from Day 1: 0.50 (0.19, 1.00)
  Immature granulocytes, Med. Fold Change (95% CI) from Day 1: 0.46 (0.30, 0.67)
[6]; 14–16 Days from C1, N=11
  Absolute Basophil Count, Med. Fold Change (95% CI) from Day 1: 0.67 (0.50, 1.00)
  Absolute Eosinophil Count, Med. Fold Change (95% CI) from Day 1: 1.00 (0.81, 1.27)
  Basophils %, Med. Fold Change (95% CI) from Day 1: 0.83 (0.50, 1.13)
  Eosinophils %, Med. Fold Change (95% CI) from Day 1: 0.97 (0.92, 1.53)
[6]; 14–16 Days from C1, N=13
  Absolute Lymphocyte Count, Med. Fold Change (95% CI) from Day 1: 0.88 (0.73, 1.03)
  Absolute Monocyte Count, Med. Fold Change (95% CI) from Day 1: 0.56 (0.40, 0.89)
  Absolute Neutrophil Count, Med. Fold Change (95% CI) from Day 1: 0.96 (0.64, 1.15)
  Hemoglobin (Hgb), Med. Fold Change (95% CI) from Day 1: 0.97 (0.91, 1.00)
  Lymphocytes %, Med. Fold Change (95% CI) from Day 1: 0.92 (0.87, 1.25)
  Monocytes %, Med. Fold Change (95% CI) from Day 1: 0.67 (0.52, 0.89)
  Neutrophils % + bands, Med. Fold Change (95% CI) from Day 1: 1.08 (0.96, 1.13)
  Platelet Count, Med. Fold Change (95% CI) from Day 1: 0.97 (0.83, 1.13)
  White blood cell (WBC), Med. Fold Change (95% CI) from Day 1: 0.85 (0.65, 1.06)
[6]; 27–29 Days from C1, N=6
  Absolute Immature Granulocyte, Med. Fold Change (95% CI) from Day 1: 0.20 (0.00, 2.50)
  Immature granulocytes, Med. Fold Change (95% CI) from Day 1: 0.24 (0.00, 2.00)
[6]; 27–29 Days from C1, N=8
  Absolute Eosinophil Count, Med. Fold Change (95% CI) from Day 1: 0.63 (0.31, 5.37)
  Eosinophils %, Med. Fold Change (95% CI) from Day 1: 0.76 (0.48, 4.19)
[6]; 27–29 Days from C1, N=9
  Absolute Basophil Count, Med. Fold Change (95% CI) from Day 1: 0.33 (0.00, 0.67)
  Basophils %, Med. Fold Change (95% CI) from Day 1: 0.22 (0.00, 0.83)
[6]; 27–29 Days from C1, N=10
  Absolute Lymphocyte Count, Med. Fold Change (95% CI) from Day 1: 0.86 (0.60, 1.21)
  Absolute Monocyte Count, Med. Fold Change (95% CI) from Day 1: 0.64 (0.26, 0.88)
  Absolute Neutrophil Count, Med. Fold Change (95% CI) from Day 1: 0.70 (0.46, 1.66)
  Hemoglobin (Hgb), Med. Fold Change (95% CI) from Day 1: 1.03 (0.95, 1.13)
  Lymphocytes %, Med. Fold Change (95% CI) from Day 1: 1.28 (0.47, 1.95)
  Monocytes %, Med. Fold Change (95% CI) from Day 1: 0.84 (0.26, 1.06)
  Neutrophils % + bands, Med. Fold Change (95% CI) from Day 1: 0.97 (0.78, 1.30)
  Platelet Count, Med. Fold Change (95% CI) from Day 1: 0.94 (0.79, 1.18)
  White blood cell (WBC), Med. Fold Change (95% CI) from Day 1: 0.81 (0.58, 1.28)
[7]; 1 patient with peritoneal mesothelioma, 400 mg/m^2/day DL
  Sustained partial response, RECIST decrease in longest diameter of target lesion: 67%
[7]; 16 patients enrolled
  Stable disease, number of patients: three
[7]; 16 patients, 1 C = 28 days
  Median number of treatment cycles received: 1 C
[7]; one patient with metastatic, rapidly progressive osteosarcoma, 1 C = 28 days
  Duration of stable disease prior to disease progression: 4 C
[7]; patient 1, Peritoneal mesothelioma, dose level 1
  Reason Off Treatment: Remains on Study
[7]; [11]
  Reason Off Treatment: Progressive Disease
  Time-point Off Treatment: Cycle 1 Day 23
[7]; [12]
  Reason Off Treatment: Progressive Disease
  Time-point Off Treatment: Cycle 1 Day 28
[7]; [13]
  Reason Off Treatment: Best Interest of Patient
  Time-point Off Treatment: After Cycle 4
[7]; [14]
  Reason Off Treatment: Withdrawal of Consent
  Time-point Off Treatment: After Cycle 1 (took 23 doses)
[7]; [15]
  Reason Off Treatment: Best Interest of Patient
  Time-point Off Treatment: After Cycle 6
[7]; [16]
  Reason Off Treatment: Progressive Disease
  Time-point Off Treatment: After Cycle 1
[7]; [17]
  Reason Off Treatment: Progressive Disease
  Time-point Off Treatment: After Cycle 1
[7]; [18]
  Reason Off Treatment: Progressive Disease
  Time-point Off Treatment: Cycle 2 Day 28
[7]; [19]
  Reason Off Treatment: Progressive Disease
  Time-point Off Treatment: Cycle 4 Day 6
[7]; [20]
  Reason Off Treatment: Progressive Disease
  Time-point Off Treatment: Cycle 3 Day 1
[7]; [21]
  Reason Off Treatment: Progressive Disease
  Time-point Off Treatment: Cycle 1 Day 12
[7]; [22]
  Reason Off Treatment: Progressive Disease
  Time-point Off Treatment: Cycle 1 Day 15
[7]; [23]
  Reason Off Treatment: Progressive Disease
  Time-point Off Treatment: Cycle 1 Day 23
[7]; [24]
  Reason Off Treatment: Progressive Disease
  Time-point Off Treatment: Cycle 3 Day 16
[7]; [25]
  Reason Off Treatment: Progressive Disease
  Time-point Off Treatment: Cycle 2 Day 5
[8]
  Liver toxicity in adult trials: idiosyncratic, serious (grade 4–5) liver toxicity was observed in a small subset of patients
[9]
  Median terminal half-life: 16.8 h
Population PK modeling; body weight < 30 kg
  RP2D based on body weight (population PK): 400 mg daily
Population PK modeling; body weight ≥ 30 & < 40 kg
  RP2D based on body weight (population PK): 600 mg daily
Population PK modeling; body weight ≥ 40 kg
  RP2D based on body weight (population PK): 800 mg daily
Population PK modeling; human, plasma, oral, 800 mg, Steady-state AUC, 5th to 95th percentile, adult TGCT patients receiving 800 mg daily
  AUC: 96 to 255 µg·h/mL
[10]; human, in vivo, 28 days
  Recommended phase II dose (RP2D), BSA based: 800 mg/m^2/day
[10]; in vivo
  Dose-limiting toxicities (DLT): No DLTs
[10]; in vivo, po
  Tolerability: well tolerated
[10]; up to 800 mg/m^2/dose
  Maximum tolerated dose (MTD): not reached
